Assay outcomes (PubChem BioAssay)
In the library only some 2.7% were active in any assay of this set; here they are far more common.
sdo1 growth: compounds rescuing growth of sdo1-depleted yeast, bone marrow failure model; S. cerevisiae sdo1-depleted JHY4D growth rescue, OD600 30 h; stronger effect = higher value; pdr5 snq2 efflux-pump mutant strain; z-score at 10 µM; 0.21% of 140,000 active;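 active = z-score above 3 at both the 24 hr and the 30 hr optical density reads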;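 note: z-score against mean and SD of all compound wells on the same plate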
Yeast growth inh: chemicals that inhibit yeast BB579 growth in restrictive medium (lifespan-shortening candidates); inhibition, % at 10 µM; 0.51% of 140,000 active; S. cerevisiae BB579 growth, OD615, 48 h;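 active = inhibition above a set limit, 3 SD over the mean compound inhibition, cut at about 44% in these data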
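Test system: Saccharomyces cerevisiae DeaD strain BB579, replicative lifespan model yeast | Buffer or medium: Restrictive CSMM-D medium | Doses: One dose, 10 µM compound with 0.25% DMSO | Incubation: 48 h exposure, 30 °C | Detection: Culture absorbance at 615 nm | Control set: Amphotericin B at 10 µg/mL as positive control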
Yeast lifespan up: yeast lifespan extension | inhibition of the nicotinamide effect, % at 10 µM | 0.68% of 130,000 active | S. cerevisiae growth with nicotinamide, OD615; deaD strain in restrictive glucose medium | AID 775;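 active = inhibition above a set limit, placed 3 SD over the median of all compounds, cut at about 26% in these data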;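 note: 0% = nicotinamide-treated wells and 100% = cells grown without nicotinamide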
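Assay system: engineered S. cerevisiae DeaD replicative-lifespan strain, galactose-grown log-phase cells; Buffer or medium: CSMM-D glucose medium, restrictive; Probe or stimulus: nicotinamide 1.5 mM; Compound: single dose 10 µM compound, 0.25% DMSO; Schedule: 4 h preincubation then 48 h treatment at 30 °C; Technique: OD615 measurement.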
RAM inhibit: blocks the yeast RAM network; S. cerevisiae dse1pr::URA3 reporter, 5-FOA growth OD615, 2 d; analog-sensitive cbk1-as2 kinase mutant strain; inhibition, % at 50 µM; 1.8% of 190,000 active; AID 868;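 active = inhibition above a set limit, 3 SD over mean compound inhibition, cut at about 8.4% in these data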;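 note: 0% = DMSO-only wells with no growth and 100% = 10 µM 1-NA-PP1 full growth; inhibition rescues growth on 5-FOA so higher OD means more RAM inhibition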
sdo1 rescue conf: SDO1-depleted yeast growth rescue confirmation; S. cerevisiae JHY4D (SDO1-depleted) growth rescue, OD600, 30 h; stronger effect = higher value; efflux-deficient strain, SNQ2 and PDR5 mutated; OD recovery (concentration not given with the values); shares compounds with sdo1 growth; 44% of 440 active; AID 949;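 active = yeast growth recovered at 30 hours, either rising with dose fitted slope above 0.001 or with average optical density gain above 0.07, some results past the limit were not filed as active; inactive = growth falling with dose or no effect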;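 note: gain in OD600 from 0 h to 30 h averaged across all seven doses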
Numbers without * were called inactive; · = no result shown.

SMILES	sdo1 growth	Yeast growth inh	Yeast lifespan up	RAM inhibit	sdo1 rescue conf
COc1ccc(CCCc2nnc(SCC(=O)Nc3nc(C)cs3)n2C)cc1C	0.62	-37	2	4	·
Cc1cc(C)nc(Nc2ncc(O)n2-c2ccc(C)c(C)c2)n1	5.9*	-17	9	2	0.077*
CC(C)N(C(=O)COC(=O)c1ccc([N+](=O)[O-])cc1)c1ccccc1	·	·	·	2	·
COc1cc(/C=C(\C#N)c2ccccn2)ccc1OCC(=O)Nc1cccc(C(F)(F)F)c1	0.38	-32	1	8	·
CC(C)CNC(=O)NC1C(NC(=O)NCC(C)C)N(C)C(=O)N1C (stereo not drawn)	4.4*	-11	-19	1	0.073*
CCOC(=O)CSc1nc(-c2ccc3c(c2)OCO3)ccc1C#N	1.3	-36	-15	7	·
COCCCn1c(SCC(=O)N2CC(=O)Nc3ccccc32)nnc1-c1ccoc1C	11*	-53	-12	3	0.084*
CC(=O)c1cnn(-c2cc(Oc3cccc(C)c3)ncn2)c1C	6.9*	-31	-12	1	0.05
COC(=O)n1c(=O)oc2cc(S(=O)(=O)N3CCOCC3)ccc21	0.62	-17	-1	2	·
CC1CCc2c(sc(NC(=O)CSc3nnc(-c4ccccc4)o3)c2C#N)C1 (stereo not drawn)	1.1	-9	-1	3	0.091*
Cc1ccc(-n2cccn2)c([C@@H]2C[C@H]3CN(C)C(=O)[C@]34CCCN24)c1	·	·	·	1	·
COc1ccc(-c2nc3ccccc3c(=O)n2CCN2CCOCC2)cc1	-0.03	-43	3	1	·
O=C(CSc1nnc(-c2ccncc2)n1-c1ccccc1)N1CCN(c2ccc(Cl)cc2)CC1	0.31	-35	-1	7	·
Cc1cc(C(=O)OC(C(=O)Nc2ccc(C)c(Cl)c2)c2ccccc2)c(C)o1 (stereo not drawn)	-0.29	2	1	5	·
CC1CCN(c2ccc(C(=O)NCc3ccco3)cc2[N+](=O)[O-])CC1	11*	-16	2	6	0.095*
O=C(CCC(=O)Nc1ccccc1Cl)N/N=C1\CCCc2ccccc21	13*	-41	-1	1	0.083*
CC/C(=N\NC(=O)c1ccoc1C)c1ccc(C)o1	0.09	-34	1	2	·
CSc1cc(C)n(-c2ccc(Cl)cc2)c(=S)c1C(C)=O	11*	-33	-7	4	0.05
O=C(Nc1ccccc1)c1ccc(-c2ccc(Br)cc2)o1	-1.8	-21	·	3	·
COC(=O)C1=C(C(=O)OC)SC(=C2C(=S)C(C)(C)N(C(=O)C3CC3)c3ccccc32)S1	-0.07	-51	1	6	·
O=C(COc1ncnc2ccccc12)Nc1cccc(S(=O)(=O)N2CCOCC2)c1	3.6*	-32	-2	2	0.066
O=C(Nc1cc([N+](=O)[O-])ccc1Cl)C(Sc1ccccc1)c1ccccc1 (stereo not drawn)	11*	-10	9	5	0.059
COc1cccc(N2CC(C(=O)OC(C)C(=O)c3ccccc3)CC2=O)c1 (stereo not drawn)	0.56	-17	-5	0	·
COc1ccc(-n2c(C)cc(/C=C3/SC(=S)N(C)C3=O)c2C)cc1	-1	-52	0	3	·
Cc1nc2nc(C)c(CCC(=O)NC(C)c3ccc4c(c3)OCCO4)c(C)n2n1 (stereo not drawn)	2	-13	-13	1	0.038
SMILES	sdo1 growth	Yeast growth inh	Yeast lifespan up	RAM inhibit	sdo1 rescue conf
COc1ccc(CCNC(=O)c2cc(-c3ccc(C)c(C)c3O)n[nH]2)cc1OC	2.3	-30	-6	1	0.053
Nc1c(N2CCOCC2)cc(Cl)c2nonc12	6*	-18	-8	0	0.031
O=C(CSc1ncnc2ccccc12)NCCCO	0.88	-6	-4	1	·
Cc1ccc(Sc2ncccc2COC(=O)Nc2c(C)cccc2C)cc1	-0.53	-55	-16	2	·
CCOC(=O)c1nn(-c2ccc(C)cc2)cc1O	0.18	-42	-18	1	·
CCC(=O)OCCn1c(=O)c2cc3c(=O)n(CCOC(=O)CC)c(=O)c3cc2c1=O	2.6	-30	-11	0	0.083*
COc1ccc(C(=O)N2CCCC2)cc1	-0.43	17	-8	1	·
COc1ccc(-c2cc(C(F)(F)F)nc(SCC(=O)Nc3cc(C)on3)n2)cc1	1.5	-40	-11	4	0.084*
CCN(CC)S(=O)(=O)c1ccc(NC2c3ncccc3C(=O)N2Cc2ccccc2)cc1 (stereo not drawn)	10*	-51	3	1	0.036
N#C/C(=C\c1ccco1)c1nc2ccccc2s1	-1.8	-27	-7	1	·
C=C(C)c1cccc(C(C)(C)NC(=O)Nc2ncccn2)c1	-1.8	-30	-3	2	·
O=C(O)C1=C[C@@H](c2ccc3c(c2)OCO3)C[C@@H](OCc2ccc(CO)cc2)O1	·	·	·	2	·
COc1ccc2c(-c3cc4ccc(OCc5ccc(F)cc5)cc4oc3=O)cc(=O)oc2c1	16*	-24	-2	2	0.032
CCC(C)[C@@H](NC(=O)OC(C)(C)C)c1nnc(S(=O)(=O)Cc2cccc(C)c2)o1 (stereo partly drawn)	5.6*	-31	-3	6	0.11*
CC(=O)NN1C(=O)c2ccc(Oc3ccc4c(c3)C(=O)N(NC(C)=O)C4=O)cc2C1=O	·	·	·	4	·
CCCCOc1ccc(CC(=O)NCC(=O)O)cc1	1.1	-29	0	1	·
O=C(COC(=O)c1cccc2ccccc12)NCCCc1ccccc1	11*	-23	1	11*	0.051
O=C(NCc1cccs1)c1nc2ncccn2n1	3*	-30	-10	2	0.032
O=C(c1cccc(F)c1)N1CCCC(C(=O)N2CCCC2)C1 (stereo not drawn)	0.13	31	-2	1	0.083*
Cn1c(CNS(=O)(=O)c2ccc(F)cc2)n[nH]c1=S	1.4	-34	0	1	·
COc1cc(NC(=O)C(C)Oc2ccccc2)cc(OC)c1 (stereo not drawn)	-0.12	-34	-9	2	·
c1ccc(CN=C2NN=C(c3ccccc3)CS2)cc1	·	·	·	5	·
O=C(N=NC(=O)c1ccco1)c1ccc2c(O)n(N3C(=O)c4ccccc4C3=O)c(O)c2c1	3.5*	-34	1	2	0.075*
COC(=O)Cn1cc(/C=N/NC(=O)c2ccc(C#N)cc2F)c2ccccc21	4*	-43	-12	2	0.069
Cc1nnc(NC(=O)CSc2ncnc3scc(-c4ccccc4)c23)s1	2.3	-10	-10	3	0.087*
CCOc1cc(/C=C/C(=O)c2ccc(C)cc2)ccc1OCC(=O)N(C)C	-1.3	19	0	1	·
Cc1ccccc1S(=O)(=O)Oc1ccccc1C(=O)Oc1ccccc1	-0.81	-12	-13	8	·
COC(=O)c1ccc(C2c3c(oc4ccc(F)cc4c3=O)C(=O)N2CCO)cc1 (stereo not drawn)	1.9	-49	-5	2	0.061
